According to publication PMC5030192 (International journal of pharmaceutics, 2016):
≈ marks a conversion by molar mass, not a printed value. Square brackets hold non-standard residues; d marks the D form. Peptide text beside a SMILES is read from it. Sar = CNCC(=O)O

Legend:
PepT1 = assay: [3H]-GlySar uptake, interaction with peptide transporter; assay type: cell-based
In short: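 Monolayers grown to 80–90% confluency (6–7 days after seeding 3 × 10⁶ cells) were washed thrice in DPBS pH 7.4 at 37°C. They were then incubated 30 min at 37°C with [3H]-GlySar in DPBS plus test compound (25µM) or cold GlySar (10mM). Ice-cold stop wash, lysis in 0.1% Triton-X/0.3% NaOH overnight, scintillation counting; uptake normalised to protein. n=4, mean ± S.D., Student t-test.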

MRP2 = MRP2 (Homo sapiens, UniProt Q92887); assay: [3H]-LPV cellular uptake in MDCK-MRP2 cells; assay type: cell-based
Chain of MRP2 (Q92887 whole entry): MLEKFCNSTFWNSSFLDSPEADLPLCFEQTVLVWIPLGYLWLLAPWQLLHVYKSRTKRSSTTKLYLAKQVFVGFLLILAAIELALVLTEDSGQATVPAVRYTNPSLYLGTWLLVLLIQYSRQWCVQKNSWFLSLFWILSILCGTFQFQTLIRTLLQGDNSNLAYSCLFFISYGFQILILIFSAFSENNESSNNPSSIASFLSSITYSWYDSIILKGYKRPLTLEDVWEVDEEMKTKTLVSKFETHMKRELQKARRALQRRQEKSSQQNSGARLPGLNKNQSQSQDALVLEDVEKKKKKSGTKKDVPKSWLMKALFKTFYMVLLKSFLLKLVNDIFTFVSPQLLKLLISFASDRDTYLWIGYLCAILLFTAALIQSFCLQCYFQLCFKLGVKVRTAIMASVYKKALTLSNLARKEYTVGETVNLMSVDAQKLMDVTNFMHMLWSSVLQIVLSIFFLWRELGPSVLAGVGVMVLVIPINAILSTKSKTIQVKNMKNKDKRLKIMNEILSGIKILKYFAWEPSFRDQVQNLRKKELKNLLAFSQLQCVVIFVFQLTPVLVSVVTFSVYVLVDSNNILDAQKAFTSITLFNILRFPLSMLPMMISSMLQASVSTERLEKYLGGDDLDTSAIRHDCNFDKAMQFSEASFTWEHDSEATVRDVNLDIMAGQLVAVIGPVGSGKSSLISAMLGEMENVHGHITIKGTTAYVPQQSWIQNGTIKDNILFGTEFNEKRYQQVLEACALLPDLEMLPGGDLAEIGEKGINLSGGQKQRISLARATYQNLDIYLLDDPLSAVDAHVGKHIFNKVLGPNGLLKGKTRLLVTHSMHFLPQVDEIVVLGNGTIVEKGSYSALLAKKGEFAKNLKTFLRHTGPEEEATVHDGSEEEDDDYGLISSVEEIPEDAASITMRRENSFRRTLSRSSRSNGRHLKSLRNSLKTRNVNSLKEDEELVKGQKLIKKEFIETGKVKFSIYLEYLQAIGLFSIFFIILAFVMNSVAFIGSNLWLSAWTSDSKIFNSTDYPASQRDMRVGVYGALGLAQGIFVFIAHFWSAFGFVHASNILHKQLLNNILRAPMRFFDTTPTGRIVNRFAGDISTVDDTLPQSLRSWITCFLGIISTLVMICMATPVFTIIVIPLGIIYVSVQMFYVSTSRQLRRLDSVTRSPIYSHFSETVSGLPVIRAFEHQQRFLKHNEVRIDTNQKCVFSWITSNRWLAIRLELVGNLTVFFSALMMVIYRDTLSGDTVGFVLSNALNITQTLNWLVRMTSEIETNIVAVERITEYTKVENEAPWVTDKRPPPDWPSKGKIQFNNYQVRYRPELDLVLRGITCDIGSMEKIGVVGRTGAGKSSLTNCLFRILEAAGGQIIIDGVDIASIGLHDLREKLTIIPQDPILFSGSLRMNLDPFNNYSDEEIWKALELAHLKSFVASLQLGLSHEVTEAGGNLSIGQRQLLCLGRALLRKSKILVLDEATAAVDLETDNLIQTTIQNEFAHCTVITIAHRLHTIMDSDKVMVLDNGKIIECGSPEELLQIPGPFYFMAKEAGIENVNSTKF

P-gp = P-gp (Homo sapiens, UniProt P08183); assay: [3H]-LPV cellular uptake in MDCK-MDR1 cells; assay type: cell-based
Chain of P-gp (P08183 whole entry): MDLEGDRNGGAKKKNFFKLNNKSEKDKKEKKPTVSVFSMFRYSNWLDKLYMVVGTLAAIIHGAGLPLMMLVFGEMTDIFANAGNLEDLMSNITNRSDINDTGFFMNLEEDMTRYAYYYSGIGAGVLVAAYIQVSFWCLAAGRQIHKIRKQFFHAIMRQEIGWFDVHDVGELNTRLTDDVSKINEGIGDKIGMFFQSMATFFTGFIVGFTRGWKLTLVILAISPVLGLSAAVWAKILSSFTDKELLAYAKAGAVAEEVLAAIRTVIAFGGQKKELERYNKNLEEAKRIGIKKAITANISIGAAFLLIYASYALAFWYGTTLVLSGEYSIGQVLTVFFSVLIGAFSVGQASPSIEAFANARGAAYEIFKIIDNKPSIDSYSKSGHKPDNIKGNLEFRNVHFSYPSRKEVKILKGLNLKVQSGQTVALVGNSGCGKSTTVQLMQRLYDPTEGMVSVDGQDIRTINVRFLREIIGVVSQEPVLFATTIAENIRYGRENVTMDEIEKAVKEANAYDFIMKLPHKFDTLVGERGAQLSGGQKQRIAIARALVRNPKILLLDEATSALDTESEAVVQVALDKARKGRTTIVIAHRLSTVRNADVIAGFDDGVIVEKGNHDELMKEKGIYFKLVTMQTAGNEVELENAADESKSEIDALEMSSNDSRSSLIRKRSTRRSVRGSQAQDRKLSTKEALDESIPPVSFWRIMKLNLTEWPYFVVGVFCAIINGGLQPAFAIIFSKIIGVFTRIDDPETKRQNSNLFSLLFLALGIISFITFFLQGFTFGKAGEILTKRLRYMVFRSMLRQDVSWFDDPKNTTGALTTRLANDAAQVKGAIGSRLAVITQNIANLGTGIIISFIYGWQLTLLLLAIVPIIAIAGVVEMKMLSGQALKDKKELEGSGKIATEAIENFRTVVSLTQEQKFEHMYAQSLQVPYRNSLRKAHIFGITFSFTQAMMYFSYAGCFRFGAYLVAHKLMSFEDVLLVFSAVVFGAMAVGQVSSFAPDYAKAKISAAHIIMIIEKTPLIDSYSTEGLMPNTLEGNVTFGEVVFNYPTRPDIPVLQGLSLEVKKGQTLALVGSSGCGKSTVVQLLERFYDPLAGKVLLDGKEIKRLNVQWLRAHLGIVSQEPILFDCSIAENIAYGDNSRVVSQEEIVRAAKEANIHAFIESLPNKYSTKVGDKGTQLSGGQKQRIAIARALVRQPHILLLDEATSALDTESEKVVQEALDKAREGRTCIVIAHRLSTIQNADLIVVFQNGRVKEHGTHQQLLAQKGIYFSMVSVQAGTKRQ

MDCKII-WT cells = assay: MTS based cytotoxicity assay
PHT1 = assay: [3H]-His uptake, interaction with peptide/histidine transporter; assay type: cell-based; conditions: 25µM; MDCK-MDR1, MDCK-MRP2, Caco-2
[1] = ref Patel, 2014, cited from earlier work
[2] = Solubility studies in distilled deionized water; assay type: physicochemical; conditions: thermodynamic from solid

SMILES: CN(CC(=O)O)C(=O)CN [GlySar, Glycylsarcosine] (H-Gly-[Sar]-OH)
- reduction in [3H]-GlySar uptake (PepT1; all cell lines (MDCK-MDR1, MDCK-MRP2, Caco-2), prodrug 25µM, cold GlySar 10mM): 75%

SMILES: Cc1cccc(C)c1OCC(=O)N[C@@H](Cc1ccccc1)[C@@H](O)C[C@H](Cc1ccccc1)NC(=O)[C@H](C(C)C)N1CCCNC1=O [LPV, Lopinavir]
- [3H]-LPV uptake with increasing concentrations of unlabelled compound (MRP2): dramatically elevated
- [3H]-LPV uptake with increasing concentrations of unlabelled compound (P-gp): dramatically elevated
- reduction in number of viable cells (MDCKII-WT cells; 100 µM, 4h incubation, MDCK-WT cells): Approximately 13%
- reduction in number of viable cells / cell viability (MDCKII-WT cells; 200 µM, 4h incubation, MDCK-WT cells): ~36%
- Cytotoxicity (MDCKII-WT cells; 5–50 µM, 4h incubation, MDCK-WT cells): no cytotoxic effects
- variation in [3H]-L-His uptake in presence of compound (PHT1): no such variation
- mean residential time (MRT) ([1]; LPV itself dosed orally, rats): 3.13 h
- mean residential time (MRT) of regenerated LPV ([1]; regenerated after oral Val-Ile-LPV, rats): 10.1 h
- Area under the curve (AUC) of administered compound ([1]; single oral dose, Sprague Dawley rats): 177 ± 5 µmol·min/L
- solubility at 24 h [2]: 49 ± 3 µg/mL (≈ 77.9 µM)
- variation in [3H]-GlySar uptake in presence of compound (PepT1; 25µM, MDCK-MDR1, MDCK-MRP2, Caco-2): no such variation

SMILES: CC(C)(C)CC(C)(C)c1ccc(OCCO)cc1 [Triton-X]
- decrease in absorbance compared to negative control (MDCKII-WT cells; 0.1% Triton-X, positive control): about 70%
